Source: PubChem BioAssay (Sanford-Burnham Center for Chemical Genomics)
Compounds with a hit are over-represented: about 3% of the library has one in this group of screens.
SENP7 block = SENP7 protease inhibitors, primary screen, biochemical, luminescence, uHTS; Sentrin-specific protease 7 (Homo sapiens), Q9BQF6; recombinant SENP7, Z-RLRGG-aminoluciferin luminescence, 40 min; inhibition, % at 5 µM; 1.5% of 330,000 active;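 active means inhibition above about 50% at the single test dose, limit read from the data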
SENP8 block-1 = SENP8 protease inhibitors, primary screen, biochemical, luminescence; Sentrin-specific protease 8 (Homo sapiens), Q96LD8; purified SENP8, Z-RLRGG-aminoluciferin cleavage; inhibition, % at 10 µM; 1.2% of 330,000 active; AID 2540, 2010; in the data active means inhibition above about 50%
Apaf-1 inh = inhibitors of human Apaf-1 apoptosome, primary screen, biochemical, DEVD-Rh110 fluorescence, uHTS | inhibition, % at 20 µM | AID 489030, 2010 | Apoptotic protease-activating factor 1 (Homo sapiens), O14727 | 0.71% of 330,000 active | reconstituted apoptosome caspase-3 activity; active means inhibition of at least 40% at 20 µM
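System: reconstituted apoptosome with Apaf-1, cytochrome c, caspase-9, procaspase-3, dATP; Signal: Rh110 fluorescence intensity; Schedule: 30 min compound preincubation, 50 min activation, room temperature; Reagent: cytochrome c trigger plus (Z-DEVD)2-Rh110 caspase-3 substrate.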
SENP6 block = SENP6 protease inhibitors, primary screen, biochemical, luminescence, uHTS | Sentrin-specific protease 6 (Homo sapiens), Q9GZR1 | AID 2599, 2010 | 1.8% of 330,000 active | Recombinant SENP6 catalytic domain, aminoluciferin luminescence | inhibition, % at 10 µM;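 active means inhibition above about 50% at the single tested dose, limit read from the data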
Target sequence (Q9GZR1 628-1112 limits assumed): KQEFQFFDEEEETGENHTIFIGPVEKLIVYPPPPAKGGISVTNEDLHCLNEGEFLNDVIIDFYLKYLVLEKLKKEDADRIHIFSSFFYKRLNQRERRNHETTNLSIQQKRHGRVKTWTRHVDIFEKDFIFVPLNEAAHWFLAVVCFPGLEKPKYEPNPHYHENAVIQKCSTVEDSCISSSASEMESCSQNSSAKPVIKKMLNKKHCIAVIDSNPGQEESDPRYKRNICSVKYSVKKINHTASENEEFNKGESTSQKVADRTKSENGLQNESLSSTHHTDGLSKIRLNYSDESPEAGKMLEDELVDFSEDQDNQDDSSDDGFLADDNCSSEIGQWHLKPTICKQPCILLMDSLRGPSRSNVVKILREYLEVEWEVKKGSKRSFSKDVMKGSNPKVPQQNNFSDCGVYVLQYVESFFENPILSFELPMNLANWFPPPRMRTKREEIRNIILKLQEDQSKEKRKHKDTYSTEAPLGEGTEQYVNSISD
UBC13 polyUb = UBC13 polyubiquitin chain formation inhibitors, primary screen, biochemical, TR-FRET, uHTS; Ubiquitin-conjugating enzyme E2 N (Homo sapiens), P61088; inhibition, % at 20 µM; 0.47% of 330,000 active; in the data active means inhibition above about 45%, passing the limit was not always enough
SENP8 block-2 = human SENP8 protease inhibitors, primary screen, biochemical, fluorescence, Nedd8 protein substrate, uHTS; inhibition, % at 20 µM; AID 602440, 2012; recombinant SENP8; Sentrin-specific protease 8 (Homo sapiens), Q96LD8; 0.64% of 360,000 active; in the data active means inhibition mostly above about 40%, no sharp cut-off; inactive means mostly below about 27%
SENP8 conf = human SENP8 protease inhibitors, confirmation, biochemical, Nedd8 protein substrate, single concentration; shares compounds with SENP8 block-2; purified SENP8, Nedd8-AMC/pro-Nedd8 cleavage fluorescence, 30 min; inhibition, % at 25 µM; 15% of 1,400 active; in the data active means inhibition mostly above about 39%, no sharp cut-off; inactive means mostly below about 34%
A number is an active result.

How did COC(=O)C(CC(C)C)NC(=O)c1ccc([N+](=O)[O-])cc1 (centres undefined) do in these assays?
SENP7 block: inactive; SENP8 block-1: inactive; Apaf-1 inh: inactive; SENP6 block: inactive; UBC13 polyUb: inactive; SENP8 block-2: 42.6; SENP8 conf: inactive

Results for CC(=O)N/N=C(\C)C1COc2ccccc2O1 (centres undefined) ?
SENP7 block: inactive; SENP8 block-1: inactive; Apaf-1 inh: inactive; SENP6 block: inactive; UBC13 polyUb: inactive; SENP8 block-2: 40.8; SENP8 conf: inactive

What do the screens show for `O=C(CNC(=O)c1ccc(Br)cc1)N=Nc1c(O)[nH]c2ccc([N+](=O)[O-])cc12`?
SENP7 block: inactive; SENP8 block-1: inactive; Apaf-1 inh: inactive; SENP6 block: inactive; UBC13 polyUb: inactive; SENP8 block-2: inactive

What do the screens show for `COc1ccc(CCN2CC34C=CC(O3)C(C(=O)NCc3ccccc3Cl)C4C2=O)cc1OC` (centres undefined)?
SENP7 block: inactive; SENP8 block-1: inactive; Apaf-1 inh: inactive; SENP6 block: inactive; UBC13 polyUb: inactive; SENP8 block-2: 46.8; SENP8 conf: inactive

Results for O=C(C[C@@H]1C[C@@H]2c3cc(NS(=O)(=O)c4ccc(F)cc4)ccc3O[C@@H]2[C@H](CO)O1)N1CCc2ccccc2C1 ?
SENP8 block-2: inactive

What do the screens show for `CN1/C(=C\C(=O)c2cccnc2)Sc2ccccc21`?
SENP7 block: inactive; SENP8 block-1: inactive; Apaf-1 inh: inactive; SENP6 block: inactive; UBC13 polyUb: inactive; SENP8 block-2: inactive

How did CC1CCN(c2ccc(NC(=S)NC(=O)c3ccco3)cc2)CC1 do in these assays?
SENP7 block: inactive; SENP8 block-1: inactive; Apaf-1 inh: inactive; SENP6 block: inactive; UBC13 polyUb: inactive; SENP8 block-2: 42.4; SENP8 conf: inactive

What do the screens show for `CC(C)Nc1ncnc2c1ncn2[C@H]1CN(Cc2cccs2)C[C@@H](CO)O1`?
SENP8 block-2: inactive

What do the screens show for `CC1=NN(c2cc(Cl)c(S(=O)(=O)O)cc2Cl)C(=O)C1`?
SENP8 block-2: 66; SENP8 conf: inactive

What do the screens show for `COc1ccccc1OCCCCN1CCN(c2ccccc2OC)CC1`?
SENP7 block: inactive; SENP8 block-1: inactive; Apaf-1 inh: inactive; SENP6 block: inactive; UBC13 polyUb: inactive; SENP8 block-2: 48.3; SENP8 conf: inactive

How did Cc1ccc(OCC(=O)NNC(=O)C2CCCO2)c(C)c1 (centres undefined) do in these assays?
SENP7 block: inactive; SENP8 block-1: inactive; Apaf-1 inh: inactive; SENP6 block: inactive; UBC13 polyUb: inactive; SENP8 block-2: inactive

How did COc1ccc(/C=C2\C(=O)ON=C2c2ccccc2)cc1 do in these assays?
SENP7 block: inactive; SENP8 block-1: inactive; Apaf-1 inh: inactive; SENP6 block: inactive; UBC13 polyUb: inactive; SENP8 block-2: inactive

Results for CCOc1ccc2nc(C(C)O)[nH]c2c1 (centres undefined) ?
SENP7 block: inactive; SENP8 block-1: inactive; Apaf-1 inh: inactive; SENP6 block: inactive; UBC13 polyUb: inactive; SENP8 block-2: inactive

What do the screens show for `CCCn1c(=C(C#N)C#N)s/c(=C2\C=Cc3ccccc3N2CC)c1=O`?
SENP8 block-2: 52; SENP8 conf: inactive

What do the screens show for `COc1ccc2[nH]c(C(=O)NCc3ccccc3)cc2c1`?
SENP7 block: inactive; SENP8 block-1: inactive; Apaf-1 inh: inactive; SENP6 block: inactive; UBC13 polyUb: inactive; SENP8 block-2: inactive

How did CN(C)S(=O)(=O)c1cccc(NC(=O)CCNC(=O)Nc2ccccc2)c1 do in these assays?
SENP7 block: inactive; SENP8 block-1: inactive; Apaf-1 inh: inactive; SENP6 block: inactive; UBC13 polyUb: inactive; SENP8 block-2: 42.2; SENP8 conf: inactive
